# Measurements from ChEMBL document CHEMBL1148379 (J Med Chem, 2004).
# Key:
# [1] = molecular target: Bifunctional dihydrofolate reductase-thymidylate synthase (Plasmodium falciparum K1) (UniProt P13922); experiment: Inhibitory activity against quadruple mutant dihydrofolate reductase (N51I C59R S108N I164L DHFR), relative to trimethoprim
# Procedure, shortened: (§1)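 Wild-type and mutant P. falciparum DHFR expressed in E. coli BL21(DE3)pLysS. Ki calculated assuming inhibitors compete with substrate at the active site.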
# [2] = molecular target: Bifunctional dihydrofolate reductase-thymidylate synthase (Plasmodium falciparum K1) (UniProt P13922); experiment: Inhibitory activity against double mutant dihydrofolate reductase (C59R S108N DHFR), relative to trimethoprim; procedure, shortened: as §1
# [3] = molecular target: Bifunctional dihydrofolate reductase-thymidylate synthase (Plasmodium falciparum K1, UniProt P13922, C59R/I164L/N51I/S108N); experiment: Inhibitory activity against quadruple mutant dihydrofolate reductase (N51I C59R S108N I164L DHFR)
# [4] = molecular target: Bifunctional dihydrofolate reductase-thymidylate synthase (Plasmodium falciparum K1) (UniProt P13922); experiment: Inhibitory activity against wild-type dihydrofolate reductase (S108N DHFR), relative to trimethoprim; procedure, shortened: as §1
# [5] = molecular target: Bifunctional dihydrofolate reductase-thymidylate synthase (Plasmodium falciparum K1) (UniProt P13922); experiment: Inhibitory activity against triple mutant dihydrofolate reductase (C59R S108N I164L DHFR), relative to trimethoprim; procedure, shortened: as §1
# [6] = molecular target: Bifunctional dihydrofolate reductase-thymidylate synthase (Plasmodium falciparum K1, UniProt P13922); experiment: Inhibitory activity against double mutant dihydrofolate reductase (C59R+S108N DHFR)
# [7] = molecular target: Bifunctional dihydrofolate reductase-thymidylate synthase (Plasmodium falciparum K1, UniProt P13922, C59R/I164L/S108N); experiment: Inhibitory activity against triple mutant dihydrofolate reductase (C59R S108N I164L DHFR)
# Sequence of Bifunctional dihydrofolate reductase-thymidylate synthase (Plasmodium falciparum K1, UniProt P13922, C59R/I164L/S108N) (P13922 whole entry, looked up, stated change not applied): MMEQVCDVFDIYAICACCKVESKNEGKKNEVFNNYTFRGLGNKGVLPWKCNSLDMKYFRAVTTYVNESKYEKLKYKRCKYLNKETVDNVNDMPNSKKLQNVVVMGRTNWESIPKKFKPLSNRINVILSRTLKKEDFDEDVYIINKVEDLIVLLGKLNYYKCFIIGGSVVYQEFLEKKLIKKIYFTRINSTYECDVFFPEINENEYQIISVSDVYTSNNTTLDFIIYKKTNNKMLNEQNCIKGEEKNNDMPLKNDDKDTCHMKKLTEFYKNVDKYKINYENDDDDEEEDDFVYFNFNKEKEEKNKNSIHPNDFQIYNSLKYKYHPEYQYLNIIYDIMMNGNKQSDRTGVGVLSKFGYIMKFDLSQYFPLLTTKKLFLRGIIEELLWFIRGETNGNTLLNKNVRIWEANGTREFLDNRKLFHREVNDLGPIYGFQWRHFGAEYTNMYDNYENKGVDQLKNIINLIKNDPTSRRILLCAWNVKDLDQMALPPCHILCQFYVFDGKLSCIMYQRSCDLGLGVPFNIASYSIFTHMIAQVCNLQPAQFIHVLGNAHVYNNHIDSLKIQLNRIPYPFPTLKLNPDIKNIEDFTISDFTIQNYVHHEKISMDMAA
# Sequence of Bifunctional dihydrofolate reductase-thymidylate synthase (Plasmodium falciparum K1) (P13922 whole entry, looked up): as the sequence (P13922 whole entry, looked up, stated change not applied) above
# Sequence of Bifunctional dihydrofolate reductase-thymidylate synthase (Plasmodium falciparum K1, UniProt P13922, C59R/I164L/N51I/S108N) (P13922 whole entry, looked up, stated change not applied): as above
# Sequence of Bifunctional dihydrofolate reductase-thymidylate synthase (Plasmodium falciparum K1, UniProt P13922) (P13922 whole entry): as the sequence (P13922 whole entry, looked up, stated change not applied) above
Compound,Relative activity [1],Relative activity [2],Ki [3] [nM],Relative activity [4],Relative activity [5],Ki [6] [nM],Ki [7] [nM]
COc1ccc(Cc2cnc(N)nc2N)cc1,3.1,1.9,20500,2.3,0.7,464,3960
CCOc1ccc(Cc2cnc(N)nc2N)cc1OC,1.8,0.8,11800,1.5,0.6,187,3540
CCCCCOc1ccc(Cc2cnc(N)nc2N)cc1OCC,0.1,0.2,902,0.1,0.2,46.6,1160
CCOc1cc(Cc2cnc(N)nc2N)ccc1OCCCOc1ccccc1,0.12,0.2,770,0.06,0.03,47.7,166
Nc1ncc(Cc2ccc(OCCCc3ccccc3)cc2)c(N)n1,0.12,0.44,801,0.57,0.54,58.1,3040
COc1ccc(Cc2cnc(N)nc2N)cc1OC [DIAVERIDINE],2.1,1,13900,1.1,0.5,235,2650
CCCCCOc1cc(Cc2cnc(N)nc2N)ccc1OC,0.1,0.5,444,0.2,0.04,134,253
CCOc1cc(Cc2cnc(N)nc2N)ccc1OCCCOCCCOc1ccccc1,0.14,0.19,937,0.22,0.06,46.9,314
CCCCCCCOc1cc(Cc2cnc(N)nc2N)ccc1OC,0.1,0.4,445,0.3,0.05,104,292
CCCOc1cc(Cc2cnc(N)nc2N)ccc1OC,0.1,0.2,920,0.2,0.03,52.1,144
COc1cc(Cc2cnc(N)nc2N)ccc1OCc1cc(OC)c(OC)c(OC)c1,–,–,124,–,–,–,47.6
COc1cc(Cc2c(C)nc(N)nc2N)ccc1OCc1ccccc1,0.01,0.4,93.4,0.3,0.01,89.5,66.3
CCCOc1cc(Cc2c(N)nc(N)nc2CC)ccc1OCc1cc(OC)c(OC)c(OC)c1,0.1,0.2,693,0.17,0.03,48.7,154
COc1ccc(Cc2cnc(N)nc2N)cc1OCc1ccccc1,0.2,0.6,1130,0.7,0.11,143,630
COc1cc(Cc2cnc(N)nc2N)ccc1OCCCOc1ccccc1,0.09,0.15,606,0.19,0.05,37.1,257
CCCCCOc1ccc(Cc2cnc(N)nc2N)cc1,0.1,0.6,915,0.8,0.1,137,539
Nc1ncc(Cc2ccc(OCCCOc3ccccc3)cc2)c(N)n1,0.34,0.7,2260,0.63,0.08,170,471
CCCCCCCOc1ccc(Cc2cnc(N)nc2N)cc1,0.2,0.8,1380,1.7,0.4,196,2210
CCc1nc(N)nc(N)c1Cc1ccc(OCc2ccccc2)c(OC)c1,0.11,0.25,732,0.3,0.66,60.1,3740
COc1cc(Cc2cnc(N)nc2N)ccc1OCCCc1ccccc1,0.17,0.33,1120,0.17,0.54,–,3100
CCCCOc1cc(Cc2cnc(N)nc2N)ccc1OC,0.2,0.8,1030,0.2,0.1,194,772
COc1cc(Cc2cnc(N)nc2N)ccc1OCCCOCCCOc1ccccc1,0.33,0.63,2190,0.18,0.07,154,425
Nc1ncc(Cc2ccc(OCCCOCCCOc3ccccc3)cc2)c(N)n1,0.24,0.45,1590,0.68,0.05,108,264
CCCOc1ccc(Cc2cnc(N)nc2N)cc1,0.2,0.9,1520,1.5,0.2,211,1090
CCOc1cc(Cc2cnc(N)nc2N)ccc1OCCCc1ccccc1,0.08,0.08,525,0.1,0.06,10.6,374
